Measured values as given in article PMC8255191 (European Journal of Medicinal Chemistry, 2021).
Where “and” joins values, the source holds several entries; their conditions need not be identical. Equal values may be shown once. Read-outs that look alike come from different tables or passages of the source.

Legend:
[1] = target: D2pol: polymerase domain of dengue 2 virus (Dengue virus type 2, UniProt P14340); test: In vitro polymerase assay; format: biochemical; settings: read-out: IC50 D2pol; polymerase activity
[2] = target: ZIKV NS5: full length ZIKV protein (Zika virus, UniProt A0A024B7W1); test: In vitro polymerase assay; format: biochemical; settings: read-out: IC50 ZIKV NS5, polymerase activity
[3] = target: D2 NS5: full length DENV protein (Dengue virus type 2, UniProt P14340); test: In vitro polymerase assay; format: biochemical, dengue 2 virus; settings: read-out: IC50 D2 NS5, polymerase activity
DENV-2 [4] = settings: read-out: IC50 DENV-2; cited from earlier work
ZIKV [5] = settings: read-out: IC50 ZIKV; cited from earlier work
[6] = Cytotoxicity, CellTiter-Glo 2.0 luminescent cell viability assay; format: cell-based; settings: human, Huh7 cells
[7] = test system: influenza A virus strains PR8 H1N1, pandemic 2009H1N1, avian Ulster H7N1; format: cell-based
[8] = test system: Dengue, Zika, West Nile and Influenza A viruses; test: Antiviral activity, range over the tested viruses; format: cell-based; settings: read-out: IC50 (range over viruses)
PR8 H1N1 = test: Time-of-addition, In Cell Western of hemagglutinin; format: cell-based, Influenza A virus
[9] = test system: DENV NS3 and NS5 proteins; format: cell-based, DENV-2; settings: for expression of NS5 protein: 6i 50 μM (p ≤ 0.0001 at 16 h), Sofosbuvir 100 μM (from 12 h, p ≤ 0.01); for expression of NS3 protein: 6i 50 μM (p ≤ 0.05 at 12 h), Sofosbuvir 100 μM (from 12 h, p ≤ 0.05)
[10] = Stability towards oxidative stress; format: physicochemical; settings: 40 mM H2O2 in ethanol, argon atmosphere; data not shown
[11] = ABTS radical decolorization assay; format: physicochemical; settings: 10 μM-1 mM, 10 min; Fig. 2
In short: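 ABTS radical cation solution, diluted 1:100 in ethanol to an absorbance of 0.70 (±0.02) at 734 nm, serves as the control solution. Test compound or ascorbic acid reference, dissolved in DMSO at 10 μM, 50 μM, 0.1 mM, 0.2 mM, 0.5 mM or 1 mM, is added. A734 is read after exactly 10 min, and %scavenging = [(A0 − As)/A0] × 100, with the control run in each assay.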

DENV = test: In vitro resistance selection in Huh7 cells, NS3/NS5 population sequencing; format: cell-based, Dengue virus serotype 2 (New Guinea C)
ZIKV [12] = test: as above; format: cell-based, Zika virus (H/PF/2013)
SARS-CoV-2 = settings: SARS-CoV-2, Calu-3; literature value in parenthesis; cited from earlier work
DENV-2 [13] = test: Plaque reduction assay; format: cell-based, Dengue virus serotype 2 (New Guinea C); settings: Dengue virus, DENV2, read-out: DENV-2 IC50

Sequence of ZIKV NS5: full length ZIKV protein (A0A024B7W1 2521-3423 limits assumed): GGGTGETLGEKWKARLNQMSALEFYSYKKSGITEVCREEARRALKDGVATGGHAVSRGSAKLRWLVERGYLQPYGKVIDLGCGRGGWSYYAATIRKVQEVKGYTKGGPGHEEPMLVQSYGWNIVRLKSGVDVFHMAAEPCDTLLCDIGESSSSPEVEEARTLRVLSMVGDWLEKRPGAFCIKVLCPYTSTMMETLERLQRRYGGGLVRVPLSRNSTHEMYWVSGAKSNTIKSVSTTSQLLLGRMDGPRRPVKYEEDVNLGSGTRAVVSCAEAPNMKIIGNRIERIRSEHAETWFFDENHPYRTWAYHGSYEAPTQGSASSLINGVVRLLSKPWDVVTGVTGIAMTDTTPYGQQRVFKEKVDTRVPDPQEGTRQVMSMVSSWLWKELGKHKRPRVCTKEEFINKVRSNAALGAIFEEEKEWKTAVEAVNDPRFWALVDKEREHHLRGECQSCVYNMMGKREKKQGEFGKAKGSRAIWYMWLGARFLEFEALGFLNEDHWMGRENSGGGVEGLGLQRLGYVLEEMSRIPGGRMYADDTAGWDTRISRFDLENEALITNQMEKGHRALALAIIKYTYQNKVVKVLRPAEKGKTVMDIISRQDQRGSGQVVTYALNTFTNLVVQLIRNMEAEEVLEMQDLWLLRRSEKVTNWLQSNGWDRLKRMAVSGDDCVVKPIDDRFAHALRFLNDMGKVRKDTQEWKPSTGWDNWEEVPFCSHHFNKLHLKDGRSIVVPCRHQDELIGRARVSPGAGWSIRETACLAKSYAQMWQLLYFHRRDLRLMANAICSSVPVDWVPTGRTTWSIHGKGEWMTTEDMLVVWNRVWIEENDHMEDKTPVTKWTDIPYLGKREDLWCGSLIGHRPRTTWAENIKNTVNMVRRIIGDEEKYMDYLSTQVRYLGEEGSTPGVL

Nc1ncnc2c1ncn2[C@@H]1O[C@H](COP(=O)(O)OP(=O)(O)OP(=O)(O)O)C[C@H]1O [3'dATP]
IC50 [1]: 0.27 ± 0.03 µM
IC50 [2]: 1 ± 0.2 µM
IC50 [3]: 0.32 ± 0.05 µM

Oc1cccc(Nc2nc(NCCOc3ccccc3)nc3[nH]cnc23)c1 [Compound 3]
IC50 (DENV-2 [4]): 10 µM
IC50 (ZIKV [5]): 16.7 µM

Fc1cccc(Nc2nc(NCCOc3ccccc3)nc3[nH]cnc23)c1 [Compound 6c, N6-(3-fluorophenyl)-N2-(2-phenoxyethyl)-9H-purine-2,6-diamine]
CC50 [6]: > 200 µM

CNc1nc(Nc2cccc(C(=O)OC)c2)c2nc[nH]c2n1 [Compound 6d, Methyl 3-((2-(methylamino)-9H-purin-6 yl)amino)benzoate]
CC50 [6]: > 200 µM

COC(=O)c1cccc(Nc2nc(NCCO)nc3[nH]cnc23)c1 [Compound 6e, Methyl 3-((2-((2-hydroxyethyl)amino)-9H-purin-6-yl)amino)benzoate]
CC50 [6]: > 200 µM

CNc1nc(Nc2cccc(C(F)(F)F)c2)c2nc[nH]c2n1 [Compound 6g, N2-methyl-N6-(3-(trifluoromethyl)phenyl)-9H-purine-2,6-diamine]
CC50 [6]: > 200 µM

FC(F)(F)c1cccc(Nc2nc(NCCOc3ccccc3)nc3[nH]cnc23)c1 [Compound 6i, N [2]-(2-phenoxyethyl)-N [6]-(3-(trifluoromethyl)phenyl)-9H-purine-2,6-diamine]
inhibition of viral protein expression [7]: 20–26% and 28–45%
IC50 [8]: 0.5 to 5.3 µM
effect on HA expression (PR8 H1N1): not quite effective
expression of NS5 protein [9]: significantly reduced
expression of NS3 protein [9]: significantly reduced
MCC NS3/NS5 (Manders' colocalization coefficient) ([9]; 6i 50 μM, 16 h post infection, untreated control 0.726 ± 0.135): 0.404 ± 0.106
MCC NS5/NS3 (Manders' colocalization coefficient) ([9]; 6i 50 μM, 16 h post infection, untreated control 0.752 ± 0.125): 0.397 ± 0.101
CC50 [6]: > 200 µM
stability towards oxidative stress [10]: stable for days
radical scavenging activity (% inhibition of the ABTS absorbance at 734 nm) [11]: not observed
dpi (days post infection to 80% CPE) (DENV; 6i 15 μM): 6 days
dpi (days post infection to 80% CPE) (DENV; 6i 30 μM): 7 days
dpi (days post infection to 80% CPE) (DENV; 6i 60 μM): 5 days
dpi (days post infection to 80% CPE) (DENV; 6i 120 μM): 5 days and 9 days
dpi (days post infection to 80% CPE) (ZIKV [12]; 6i 15 μM): 8 days
dpi (days post infection to 80% CPE) (ZIKV [12]; 6i 30 μM): 5 days
dpi (days post infection to 80% CPE) (ZIKV [12]; 6i 60 μM): 5 days
dpi (days post infection to 80% CPE) (ZIKV [12]; 6i 120 μM): 5 days

Oc1ccc(Nc2nc(NCCOc3ccccc3)nc3[nH]cnc23)cc1O [Compound 6j, 4-((2-((2-phenoxyethyl)amino)-9H-purin-6-yl)amino)benzene-1,2-diol]
CC50 [6]: > 200 µM

CNc1nc(Nc2cccc(C(=O)O)c2)c2nc[nH]c2n1 [Compound 6l, 3-((2-(methylamino)-9H-purin-6-yl)amino)benzoic acid]
CC50 [6]: > 200 µM

O=C(O)c1cccc(Nc2nc(NCCOc3ccccc3)nc3[nH]cnc23)c1 [Compound 6m, 3-((2-((2-phenoxyethyl)amino)-9H-purin-6-yl)amino)benzoic acid]
CC50 [6]: > 200 µM

Fc1cccc(NNc2nc(NCCOc3ccccc3)nc3[nH]cnc23)c1 [Compound 10a, 6-(2-(3-fluorophenyl) hydrazinyl)-N-(2-phenoxyethyl)-9H-purin-2-amine]
stability towards oxidative stress [10]: quickly converted into 11a
radical scavenging activity (% inhibition of the ABTS absorbance at 734 nm) [11]: clear concentration-dependent radical scavenging activity

Fc1cccc(/N=N/c2nc(NCCOc3ccccc3)nc3[nH]cnc23)c1 [Compound 11a, 6-((3-fluorophenyl)diazenyl)-N-(2-phenoxyethyl)-9H-purin-2-amine]
stability towards oxidative stress [10]: stable for days
radical scavenging activity (% inhibition of the ABTS absorbance at 734 nm) [11]: not observed

CCC(CC)COC(=O)[C@H](C)N[P@](=O)(OC[C@H]1O[C@@](C#N)(c2ccc3c(N)ncnn23)[C@H](O)[C@@H]1O)Oc1ccccc1 [RMD]
IC50 (SARS-CoV-2): 0.28 µM

NC(=O)c1ncn([C@@H]2O[C@H](CO)[C@@H](O)[C@H]2O)n1 [Ribavirin, reference compound]
CC50 [6]: > 200 µM

CC(C)OC(=O)[C@H](C)N[P@](=O)(OC[C@H]1O[C@@H](n2ccc(=O)[nH]c2=O)[C@](C)(F)[C@@H]1O)Oc1ccccc1 [Sofosbuvir, reference compound]
IC50 (DENV-2 [13]): 3.8 µM
expression of NS5 protein [9]: significantly reduced
expression of NS3 protein [9]: significantly reduced
CC50 [6]: > 200 µM
